# Laboratory results from ChEMBL document CHEMBL1133675, “New substituted 1-(2,3-dihydrobenzo[1, 4]dioxin-2-ylmethyl)piperidin-4-yl derivatives with alpha(2)-adrenoceptor antagonist activity” (J Med Chem, 2000).
# Active and inactive are the calls of the source. Unless noted, the calls are words filed in the database; no cut-off is given here.
# How the values were obtained:
# Mus musculus [1] = assay: In vivo antagonism of guanabenz-induced hypothermia in mice after peroral administration at a dose of 10-40 mg/kg; type: functional; details: po
# In short: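 Male NMRI mice (30-32 g) dosed by oral gavage with drug or vehicle; 35 min later, guanabenz 1 mg/kg ip. Rectal temperature was taken 25 min after guanabenz with a thermistor probe. Inhibition meant temperature > 36 °C. Five mice were used per dose. The active dose range is the doses inhibiting hypothermia in more than 80% of animals.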
# Mus musculus [2] = assay: In vivo antagonism of guanabenz-induced hypothermia in mice after intraperitoneal administration at a dose of 0.63-10 mg/kg; type: functional; details: ip
# In short: (§1)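 Male NMRI mice, 30-32 g, 5 per dose; test drug or vehicle given ip, then 5 min later guanabenz 1 mg/kg ip. Rectal temperature read by thermistor probe 25 min after guanabenz. Inhibition means temperature > 36 °C. Active dose range = doses inhibiting in more than 80% of animals.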
# D(2) dopamine receptor = D(2) dopamine receptor (Rattus norvegicus, UniProt P61169); assay: In vitro inhibition of specific binding of [3H]-YM 09151-2 to Dopamine receptor D2 site in rat striatal tissue.; type: tissue-based, Striatum
# D(2) dopamine receptor, sequence (P61169 whole entry): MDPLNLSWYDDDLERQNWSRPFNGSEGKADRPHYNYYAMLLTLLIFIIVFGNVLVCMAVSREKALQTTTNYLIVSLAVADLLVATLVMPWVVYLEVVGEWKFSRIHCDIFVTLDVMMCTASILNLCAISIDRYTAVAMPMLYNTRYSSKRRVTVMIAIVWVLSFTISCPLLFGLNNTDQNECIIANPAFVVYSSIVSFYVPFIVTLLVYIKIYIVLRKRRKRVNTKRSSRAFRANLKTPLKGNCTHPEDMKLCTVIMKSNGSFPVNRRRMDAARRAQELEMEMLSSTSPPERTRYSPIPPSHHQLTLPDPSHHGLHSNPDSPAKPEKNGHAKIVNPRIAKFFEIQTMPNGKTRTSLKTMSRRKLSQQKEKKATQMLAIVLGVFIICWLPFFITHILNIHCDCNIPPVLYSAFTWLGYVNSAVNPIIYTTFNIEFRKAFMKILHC
# Mus musculus [3] = assay: In vivo antagonism of guanabenz-induced hypothermia in mice after intraperitoneal administration; type: functional; details: ip
# In short: (§2)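 Male NMRI mice, 30-32 g, 5 per dose; test drug or vehicle given ip, then 5 min later guanabenz 1 mg/kg ip. Rectal temperature read by thermistor probe 25 min after guanabenz. Inhibition means temperature > 36 °C. […] Active dose range = doses inhibiting in more than 80% of animals.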
# [4] = molecular target: T1, Adrenergic receptor alpha-2 (Rattus norvegicus, UniProt P22086+P19328+P22909); assay: In vitro inhibition of binding of [3H]-RX-821002 to alpha-2 adrenergic receptor site in rat brain membranes.; type: cell membranes
# T1 sequence (P22086 whole entry): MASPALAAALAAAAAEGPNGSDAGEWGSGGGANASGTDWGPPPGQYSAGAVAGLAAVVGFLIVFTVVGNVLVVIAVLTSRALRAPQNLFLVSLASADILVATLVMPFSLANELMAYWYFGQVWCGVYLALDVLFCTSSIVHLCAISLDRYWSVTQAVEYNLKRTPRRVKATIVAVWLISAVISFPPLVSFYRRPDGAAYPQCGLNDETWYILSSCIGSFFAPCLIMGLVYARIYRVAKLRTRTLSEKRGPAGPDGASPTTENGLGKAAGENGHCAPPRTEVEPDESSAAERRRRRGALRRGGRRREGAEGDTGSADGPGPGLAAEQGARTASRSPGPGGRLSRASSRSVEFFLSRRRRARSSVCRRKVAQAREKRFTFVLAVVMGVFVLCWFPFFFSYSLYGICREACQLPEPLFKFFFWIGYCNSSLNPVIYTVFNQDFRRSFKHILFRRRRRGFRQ
# T1 sequence (P19328 whole entry): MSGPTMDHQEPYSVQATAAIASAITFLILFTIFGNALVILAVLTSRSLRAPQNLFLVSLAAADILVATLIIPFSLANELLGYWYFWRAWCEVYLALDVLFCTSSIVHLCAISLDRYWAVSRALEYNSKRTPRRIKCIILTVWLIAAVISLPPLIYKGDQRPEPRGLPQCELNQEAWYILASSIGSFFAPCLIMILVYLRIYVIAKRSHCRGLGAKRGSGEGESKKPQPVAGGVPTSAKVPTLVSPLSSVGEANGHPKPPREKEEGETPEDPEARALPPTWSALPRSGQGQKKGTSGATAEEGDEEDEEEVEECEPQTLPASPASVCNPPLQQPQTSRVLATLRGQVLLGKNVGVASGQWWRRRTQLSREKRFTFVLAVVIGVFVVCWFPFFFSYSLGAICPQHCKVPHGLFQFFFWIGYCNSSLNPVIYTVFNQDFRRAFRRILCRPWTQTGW
# T1 sequence (P22909 whole entry): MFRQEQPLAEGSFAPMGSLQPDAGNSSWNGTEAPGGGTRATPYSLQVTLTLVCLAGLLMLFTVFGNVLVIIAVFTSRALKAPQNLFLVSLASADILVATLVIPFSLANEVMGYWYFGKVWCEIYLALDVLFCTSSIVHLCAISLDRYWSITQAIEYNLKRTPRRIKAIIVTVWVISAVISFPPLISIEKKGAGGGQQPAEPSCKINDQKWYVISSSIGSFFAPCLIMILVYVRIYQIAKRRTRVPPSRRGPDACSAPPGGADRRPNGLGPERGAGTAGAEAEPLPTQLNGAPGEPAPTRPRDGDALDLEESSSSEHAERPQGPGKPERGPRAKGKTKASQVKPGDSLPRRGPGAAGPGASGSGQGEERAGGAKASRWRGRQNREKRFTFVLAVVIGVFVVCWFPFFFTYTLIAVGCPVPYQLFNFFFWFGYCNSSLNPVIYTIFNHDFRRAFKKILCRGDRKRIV
# [5] = molecular target: T2, Adrenergic receptor alpha-1 (Rattus norvegicus, UniProt P15823+P23944+P43140); assay: In vitro inhibition of specific binding of [3H]- prazosin to alpha-1 adrenergic receptor site in rat brain membranes.; type: cell membranes
# T2 sequence (P15823 whole entry): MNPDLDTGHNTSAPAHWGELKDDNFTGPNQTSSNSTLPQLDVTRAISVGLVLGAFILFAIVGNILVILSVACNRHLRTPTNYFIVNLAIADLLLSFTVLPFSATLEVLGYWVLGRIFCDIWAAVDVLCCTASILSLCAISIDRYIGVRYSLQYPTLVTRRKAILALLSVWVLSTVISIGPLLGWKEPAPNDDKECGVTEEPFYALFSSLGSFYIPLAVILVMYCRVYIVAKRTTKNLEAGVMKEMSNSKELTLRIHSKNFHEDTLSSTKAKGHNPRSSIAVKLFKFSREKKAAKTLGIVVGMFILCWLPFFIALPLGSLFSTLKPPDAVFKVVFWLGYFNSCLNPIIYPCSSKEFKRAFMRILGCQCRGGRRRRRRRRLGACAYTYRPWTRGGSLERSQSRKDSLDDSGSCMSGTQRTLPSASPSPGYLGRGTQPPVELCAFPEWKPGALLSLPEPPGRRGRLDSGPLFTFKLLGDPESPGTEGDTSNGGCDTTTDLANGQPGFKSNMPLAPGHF
# T2 sequence (P23944 whole entry): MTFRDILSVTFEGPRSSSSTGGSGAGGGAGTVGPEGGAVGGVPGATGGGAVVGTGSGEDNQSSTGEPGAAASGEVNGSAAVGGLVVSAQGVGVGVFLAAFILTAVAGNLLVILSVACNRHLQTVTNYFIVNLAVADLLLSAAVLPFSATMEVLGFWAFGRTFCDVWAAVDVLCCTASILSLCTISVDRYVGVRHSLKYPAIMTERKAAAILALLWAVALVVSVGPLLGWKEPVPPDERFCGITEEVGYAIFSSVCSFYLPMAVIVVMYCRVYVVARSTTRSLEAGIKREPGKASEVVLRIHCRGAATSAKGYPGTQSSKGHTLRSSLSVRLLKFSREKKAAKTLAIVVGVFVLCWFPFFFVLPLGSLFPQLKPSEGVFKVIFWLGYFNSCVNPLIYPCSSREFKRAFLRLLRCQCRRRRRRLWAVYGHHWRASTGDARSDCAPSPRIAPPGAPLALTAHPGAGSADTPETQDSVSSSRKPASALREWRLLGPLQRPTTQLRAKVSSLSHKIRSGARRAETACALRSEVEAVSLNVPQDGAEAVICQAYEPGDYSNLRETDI
# T2 sequence (P43140 whole entry): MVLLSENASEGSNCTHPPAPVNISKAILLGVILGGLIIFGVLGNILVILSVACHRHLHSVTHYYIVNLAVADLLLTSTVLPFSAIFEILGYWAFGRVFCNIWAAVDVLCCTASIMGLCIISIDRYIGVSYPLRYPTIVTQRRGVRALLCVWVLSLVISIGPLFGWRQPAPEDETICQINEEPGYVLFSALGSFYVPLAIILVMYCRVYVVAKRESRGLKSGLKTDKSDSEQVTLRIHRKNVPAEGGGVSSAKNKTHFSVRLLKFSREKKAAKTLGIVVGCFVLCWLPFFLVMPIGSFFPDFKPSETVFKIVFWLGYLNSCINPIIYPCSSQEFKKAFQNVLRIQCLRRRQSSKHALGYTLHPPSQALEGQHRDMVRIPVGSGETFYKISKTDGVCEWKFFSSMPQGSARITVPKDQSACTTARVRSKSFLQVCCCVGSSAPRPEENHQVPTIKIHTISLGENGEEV
# Mus musculus [6] = assay: In vivo antagonism of guanabenz-induced hypothermia in mice after peroral administration; Inactive; type: functional, organism-based
# In short: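 Male NMRI mice (30-32 g), five per dose; vehicle or drug by oral gavage, guanabenz 1 mg/kg ip 35 min later. Rectal temperature by thermistor 25 min post-guanabenz; inhibition scored as temperature > 36 °C. […] Active range is doses giving inhibition in more than 80% of mice.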
# Mus musculus [7] = assay: In vivo antagonism of guanabenz-induced hypothermia in mice after intraperitoneal administration; […]; type: functional, organism-based; in short: as §2
# Mus musculus [8] = assay: In vivo antagonism of guanabenz-induced hypothermia in mice after intraperitoneal administration at a dose of 10 mg/kg; type: functional; details: ip; in short: as §2
# Mus musculus [9] = assay: In vivo antagonism of guanabenz-induced hypothermia in mice after peroral administration at a dose of 2.5-40 mg/kg; type: functional; details: po
# In short: (§3)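 Male NMRI mice (30-32 g), five per dose; vehicle or drug by oral gavage, guanabenz 1 mg/kg ip 35 min later. Rectal temperature by thermistor 25 min post-guanabenz; inhibition scored as temperature > 36 °C. Active range is doses giving inhibition in more than 80% of mice.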
# Mus musculus [10] = assay: In vivo antagonism of guanabenz-induced hypothermia in mice after intraperitoneal administration at a dose of 0.04-10 mg/kg; type: functional; details: ip; in short: as §2
# Mus musculus [11] = assay: In vivo antagonism of guanabenz-induced hypothermia in mice after intraperitoneal administration at a dose of 0.63 mg/kg; type: functional; details: ip; in short: as §2
# Mus musculus [12] = assay: In vivo antagonism of guanabenz-induced hypothermia in mice after intraperitoneal administration at a dose of 2.5-10 mg/kg; type: functional; details: ip; in short: as §1
# Mus musculus [13] = assay: In vivo antagonism of guanabenz-induced hypothermia in mice after intraperitoneal administration at a dose of 10-40 mg/kg; type: functional; details: ip; in short: as §2
# Mus musculus [14] = assay: In vivo antagonism of guanabenz-induced hypothermia in mice after intraperitoneal administration at a dose of 2.5 mg/kg; type: functional; details: ip; in short: as §2
# Mus musculus [15] = assay: In vivo antagonism of guanabenz-induced hypothermia in mice after peroral administration at a dose of 10 mg/kg; type: functional; details: route oral; in short: as §3
# Mus musculus [16] = assay: In vivo antagonism of guanabenz-induced hypothermia in mice after intraperitoneal administration at a dose of 1 mg/kg; type: functional; details: ip; in short: as §2
SMILES,IC50 (D(2) dopamine receptor) [nM],IC50 [4] [nM],IC50 [5] [nM],other results
c1ccc2c(c1)OCC(C1=NCCN1)O2 (stereo not given) [IDAZOXAN],> 10000,–,–,ED50 (Mus musculus [1]): 0.89 mg/kg; ED50 (Mus musculus [2]): 0.31 mg/kg
O=C(NCCC1CCN(CC2COc3ccccc3O2)CC1)NCc1ccccc1 (stereo not given),–,–,–,ED50 (Mus musculus [3]): 1.78 mg/kg
O=C(NCCC1CCN(CC2COc3ccccc3O2)CC1)Oc1ccccc1 (stereo not given),–,–,–,NA (Mus musculus [6]): inactive; NA (Mus musculus [7]): inactive
O=C(NC(=S)NCCC1CCN(CC2COc3ccccc3O2)CC1)c1ccccc1 (stereo not given),–,–,–,NA (Mus musculus [6]): inactive; NA (Mus musculus [7]): inactive
S=C(NCCC1CCN(CC2COc3ccccc3O2)CC1)Nc1ccccc1 (stereo not given),–,–,–,ED50 (Mus musculus [10]): 0.02 mg/kg
COc1ccc(NC(=O)NCCC2CCN(CC3COc4ccccc4O3)CC2)cc1 (stereo not given),–,–,–,ED50 (Mus musculus [11]): 0.27 mg/kg
O=C1N(CCC2CCN(CC3COc4ccccc4O3)CC2)CCN1c1ccc(F)cc1 (stereo not given),–,–,–,ED50 (Mus musculus [13]): 2.51 mg/kg
O=C(NCCC1CCN(CC2COc3ccccc3O2)CC1)Nc1ccc(O)cc1 (stereo not given),–,–,–,NA (Mus musculus [7]): inactive
O=C(NCCC1CCN(CC2COc3ccccc3O2)CC1)C(c1ccccc1)c1ccccc1 (stereo not given),–,–,–,NA (Mus musculus [6]): inactive; NA (Mus musculus [7]): inactive

# Now from value to compound, other results behind:
IC50 (D(2) dopamine receptor) [nM],IC50 [4] [nM],IC50 [5] [nM],SMILES,other results
1.8,1,11.5,O=C(Cc1ccccc1[N+](=O)[O-])NCCC1CCN(CC2COc3ccccc3O2)CC1 (stereo not given),–
550,25,70,O=C1Nc2ccccc2CN1CC1CCN(CC2COc3ccccc3O2)CC1 (stereo not given),–
135,4,70,CCOc1cccc(OCC)c1N1CCN(CCC2CCN(CC3COc4ccccc4O3)CC2)C1=O (stereo not given),ED50 (Mus musculus [8]): 0.89 mg/kg; ED50 (Mus musculus [9]): 0.53 mg/kg
50,10,70,COc1ccccc1CC(=O)NCCC1CCN(CC2COc3ccccc3O2)CC1 (stereo not given),–
320,4.5,200,COc1cc(OC)c(N2CCN(CCC3CCN(CC4COc5ccccc5O4)CC3)C2=O)c(OC)c1 (stereo not given),ED50 (Mus musculus [9]): 1.07 mg/kg; ED50 (Mus musculus [12]): 0.41 mg/kg
80,1.8,85,Cc1cccc(C)c1N1CCN(CCC2CCN(CC3COc4ccccc4O3)CC2)C1=O (stereo not given),ED50 (Mus musculus [1]): 5.01 mg/kg; ED50 (Mus musculus [12]): 0.41 mg/kg
35,2,42,O=C(NCCC1CCN(CC2COc3ccccc3O2)CC1)NC1CCCCC1 (stereo not given),NA (Mus musculus [6]): inactive; ED50 (Mus musculus [14]): 0.69 mg/kg
25,2,20,O=C(NCCC1CCN(CC2COc3ccccc3O2)CC1)c1ccccc1[N+](=O)[O-] (stereo not given),–
16,5,18,O=C1Nc2ccccc2CN1CCC1CCN(CC2COc3ccccc3O2)CC1 (stereo not given),–
1130,–,–,COC(=O)[C@@H]1[C@H]2C[C@H]3c4[nH]c5ccccc5c4CCN3C[C@@H]2CC[C@@H]1O [YOHIMBINE],ED50 (Mus musculus [15]): 1.23 mg/kg; ED50 (Mus musculus [16]): 0.56 mg/kg
480,36,180,CC(C)c1cccc(C(C)C)c1N1CCN(CCC2CCN(CC3COc4ccccc4O3)CC2)C1=O (stereo not given),–
